The text below walks through data of publication PMC7933111 (ACS chemical neuroscience, 2021).

Series [1] has as its system C57BL/6 wild-type mice. Kind of series: Head-twitch response. The class given is in vivo, mouse. The note with it: for effect of antagonist pretreatment on HTR in mice administered 1-NP or 2-NP: 5-HT1AR antagonist WAY100635 or 5-HT2CR antagonist SB-242084 pretreatment; for HTR counts vs vehicle: 5 mg/kg, first 30 min postinjection, wild-type.
In series [2] the target is T1, 5-HT2AR (Homo sapiens, UniProt P28223). The class given is binding.
T1 sequence (P28223 whole entry): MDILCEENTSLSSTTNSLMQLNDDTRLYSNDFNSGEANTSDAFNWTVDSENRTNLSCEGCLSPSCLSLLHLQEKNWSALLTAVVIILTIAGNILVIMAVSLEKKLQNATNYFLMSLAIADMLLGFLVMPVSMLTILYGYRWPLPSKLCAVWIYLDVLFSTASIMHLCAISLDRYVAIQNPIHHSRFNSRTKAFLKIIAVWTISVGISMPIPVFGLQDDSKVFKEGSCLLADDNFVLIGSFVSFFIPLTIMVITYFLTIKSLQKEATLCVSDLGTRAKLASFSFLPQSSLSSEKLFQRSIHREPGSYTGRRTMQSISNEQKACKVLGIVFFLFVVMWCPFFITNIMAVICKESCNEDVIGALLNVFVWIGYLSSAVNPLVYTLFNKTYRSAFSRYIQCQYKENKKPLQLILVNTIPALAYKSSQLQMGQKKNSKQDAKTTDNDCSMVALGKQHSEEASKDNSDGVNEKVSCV
Series [3] concerns 5-HT2A-KO mice. The series can be described thus: Head-twitch response. The conditions noted are these: 5 mg/kg, first 30 min postinjection. It is filed as in vivo, mouse. An outline of the steps:
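Adult (8–16 weeks) male 5-HT2A-KO mice rederived from 129sv (F5), from the authors' colony. After 30 min of chamber habituation for baseline, mice were dosed and followed 90 min by magnetometer. HTR counts were automated with minor visual checking and summed over the first 30 min post-injection, then compared with vehicle by one-way ANOVA with Bonferroni post hoc; n = 5–12.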

Series [4] has as its target T1, 5-HT2AR. Kind of series: Intracellular Ca2+ mobilization. It is filed as cell-based. The note with it: for Emax: HEK293, read-out: Emax (Ca2+ mobilization).
For series [5], the system named is rats trained to distinguish DOM from vehicle. The note with it: cited from earlier work.
Series [6] has as its system mice. Kind of series: GI effect of 5-HTP in mice. It is filed as in vivo, mouse. The conditions noted are these: i.p., data not shown.
Series [7] deals with 5-HT2AR. The series can be described thus: IP1 accumulation in vivo. On the set-up: species or system mouse. The method, boiled down:
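Male C57BL/6 mice, 10 weeks old, received LiCl 200 mg/kg and returned home 30 min before treatment; co-administered antagonist was given in the same solution. Mice were decapitated 60 min later, and frontal cortex and posterior cerebellum were frozen at −80 °C. Tissue was bead-lysed at 4 °C in kit buffer with 50 mM LiCl and centrifuged at 17 000g. HTRF was read in duplicate; inverted 615/665 ratio, cortex/cerebellum fold-change; n = 3/group.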

The test system of series [8] is mice. The series can be described thus: Quantification of feces. It is filed as in vivo, mouse. The method, boiled down: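 Mice habituated to the monitoring chambers and to i.p. injections were acclimated 30 min, then injected i.p. with drug(s) or saline vehicle at 10 μL/g. Feces were counted over the first 30 min; pellets present before or immediately after injection were excluded. n = 9; two-way ANOVA with Bonferroni post hoc.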

For series [9], the target named is 5-HT2AR. The series can be described thus: [3H]ketanserin binding displacement, mouse frontal cortex membranes. The conditions noted are these: 5 nM [3H]ketanserin.
The target in series [10] is T1, 5-HT2AR. It is filed as binding. This is another data set of the same source.
Series [11] concerns c-fos, egr-1, egr-2. Kind of series: Immediate early gene expression in somatosensory cortex, 5-HT2AR-KO mice. It is filed as in vivo, mouse. The note with it: 5 mg/kg, 60 min, 5-HT2AR-KO littermates. An outline of the steps:
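Adult (10–20 weeks) 129S6/SvEv 5-HT2AR-KO mice, born to Htr2a± heterozygote breeders. Somatosensory cortex was taken 60 min after 5 mg/kg test compound or vehicle, and c-fos, egr-1 and egr-2 expression was measured alongside a housekeeping gene; n = 5.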

Series [12] has as its target T1, 5-HT2AR. The series can be described thus: IP1 accumulation in vitro. The class given is cell-based. The conditions noted are these: single concentration, 30 min at 37 °C.
In series [13] the test system is c-fos, egr-1, egr-2. Kind of series: Immediate early gene expression in somatosensory cortex, wild-type mice. The note with it: 5 mg/kg, 60 min, wild-type 129S6/SvEv. It is filed as in vivo, mouse.

Where two headings read alike, the source gives them in different places. Bounds are passed on as bounds.

For the compound `COc1ccccc1N1CCN(CCN(C(=O)C2CCCCC2)c2ccccn2)CC1.O=C(O)/C=C\C(=O)O` [WAY100635, N-[2-[4-(2-methoxyphenyl)-1-piperazinyl]ethyl]-N-2-pyridinylcyclohexanecarboxamide maleate], the “effect of antagonist pretreatment on HTR in mice administered 1-NP or 2-NP” value in series [1] is given as “did not significantly affect HTR”.

For the compound “6-chloro-2,3-dihydro-5-methyl-N-[6-[(2-methyl-3-pyridinyl)oxy]-3-pyridinyl]-1H-indole-1-carboxyamide dihydrochloride [SB-242084]”, the “effect of antagonist pretreatment on HTR in mice administered 1-NP or 2-NP” value in [1] is “did not significantly affect HTR”.

As to `c1ccc2c(N3CCNCC3)cccc2c1` [1-NP, 1-(naphthalen-1-yl)piperazine], the “HTR counts vs vehicle” value in [1] is “Neither isoquipazine nor 1-NP produced changes in HTR counts”. Further, the HTR dose-response entry in [1] (i.p.) is listed as “apparent suppression of HTR counts at all tested doses”. The compound further had a Ki in series [2] of 0.1 µM.

Take `c1ccc2cc(N3CCNCC3)ccc2c1` [2-NP, 1-(naphthalen-2-yl)piperazine]: the “HTR vs vehicle in 5-HT2AR-KO mice” value in [3] is listed as “did not differ”. In series [4], the half-maximal effective concentration (EC50) is 0.15 µM and the Emax was found to be 48.9%. Also, in series [5], the “generalization for the DOM stimulus” value is on record as “full generalization”. In addition, the “HTR counts vs vehicle” value in series [1] was “increase in HTR that differed statistically from vehicle”. Further, in series [1] (Mus musculus, ip, read-out: ED50 (HTR)), the 50% effective dose (ED50) amounted to 0.42 ± 0.2 mg/kg. The HTR dose-response entry in series [1] (i.p.) was “dose-dependent”. For the same compound, the inhibition constant Ki in series [2] was 0.724 µM.

For `N[C@@H](Cc1c[nH]c2ccc(O)cc12)C(=O)O` [5-HTP, 5-hydroxytryptophan], the GI effect result in [6] is recorded as “produced diarrhea”.

Consider `COc1cccc([C@H](O)C2CCN(CCc3ccc(F)cc3)CC2)c1OC` [M100907, (R)-(+)-α-(2,3-dimethoxyphenyl)-1-[2-(4-fluorophenyl)ethyl]-4-pipidinemethanol], for which the “effect on quipazine-induced IP1 accumulation in vivo” value in [7] (M100907 0.1 mg/kg with quipazine 5 mg/kg) is given as “successfully blocked”.

In [4], `c1ccc2c(N3CCNCC3)nccc2c1` [isoquipazine, 1-(piperazin-1-yl)isoquinoline] had an IC50 of 24.7 µM. The “HTR counts vs vehicle” value in series [1] is “Neither isoquipazine nor 1-NP produced changes in HTR counts”. The Ki in series [2] was 3.8 µM.

`c1ccc2nc(N3CCNCC3)ccc2c1` [quipazine, 2-(piperazin-1-yl)quinoline]: the “effect on feces count” value in [8] (quipazine 5 mg/kg, first 30 min) was “feces count increase”. In [7] (5 mg/kg, LiCl 200 mg/kg pretreatment, 60 min), the “IP1 accumulation in frontal cortex vs vehicle” value was “greater accumulation of IP1”. Also, the “HTR vs vehicle in 5-HT2AR-KO mice” value in series [3] was “did not differ”. The pKi in series [9] is on record as 5.601 ± 0.16. Also, in series [4], the EC50 was 7.26 µM and the Emax was 44.3%. For the same compound, the “effect on HTR counts” value in series [1] (different doses, i.p., 90 min recording) is “robust and long-lasting increase on HTR counts”. In series [1] (highest doses evaluated), the “duration of HTR increase” value is given as “over 90 min”. Moreover, the “time of peak of HTR increase post injection” value in series [1] (i.p.) was no more than 30 min. The compound further had an inhibition constant Ki in [10] of 5.13 µM. This compound also had a Ki in series [2] of 20 µM. The “changes in c-fos, egr-1 and egr-2 expression” value in series [11] is recorded as “not observed”. The “IP1 accumulation (in words)” value in series [12] was “robust increase of IP1 accumulation”. For the same compound, the “cortical expression of c-fos, egr-1 and egr-2” value in series [13] is “exhibited changes in the cortical expression of c-fos, egr-1, and egr-2”.

With `Cc1nccn1CC1CCc2c(c3ccccc3n2C)C1=O` (stereo not drawn) [ondansetron, 1,2,3,9-tetrahydro-9-methyl-3-[(2-methyl-1H-imidazol-1-yl)methyl]-4H-carbazol-4-one], the “effect on quipazine-induced feces count increase” value in series [8] (ondansetron 1 mg/kg with quipazine 5 mg/kg, 30 min following cotreatment) is reported as “successfully reduced”.
